Columns and labels:
MM96L = experiment: Antiproliferative activity against human MM96L cells; type: functional, cell-based
Outline: (§1)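 Cells cultured in RPMI 1640 with 10% heat-inactivated FCS, 3 mM HEPES, 5% CO2, 37 °C; NFF are primary neonatal foreskin fibroblasts. Cells were seeded at 5 × 10^3/well and left to adhere overnight. They were exposed to compound for 24 h, then the medium was replaced and cells grown a further 72 h. Survival was read by SRB staining at 564 nm, giving IC50.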

NFF = experiment: Antiproliferative activity against human NFF cells; type: functional, cell-based; outline: as §1

| Structure (SMILES) | IC50 (MM96L) [µM] | IC50 (NFF) [µM] |
| --- | --- | --- |
| O=C(CCCCC[C@H](NC(=O)Cc1c[nH]c2ccccc12)C(=O)NCc1ccccc1)NO | 0.33 | > 2.2 |
| O=C(CCCCC[C@H](NC(=O)c1cc2c(Br)cccc2[nH]1)C(=O)NCc1ccccc1)NO | 0.49 | 1.94 |
| CN(C)c1ccc(NC(=O)[C@H](CCCCCC(=O)NO)NC(=O)OCc2ccccc2)cc1 | 0.61 | 0.65 |
| O=C(CCCCC[C@H](NC(=O)c1cc2c(O)cccc2[nH]1)C(=O)NCc1ccccc1)NO | 0.33 | 2.21 |
| O=C(CCCCC[C@H](NC(=O)c1cc2ccccc2[nH]1)C(=O)NC1(Cc2ccccc2)CCCC1)NO | 0.9 | 1.6 |
| COc1ccc(CCNC(=O)C(CCCCCC(=O)NO)NC(=O)c2ccco2)cc1 (configuration not stated) | 0.97 | 1.3 |
| O=C(CCCCC[C@H](NC(=O)c1ccc(Br)cc1)C(=O)NCc1ccccc1)NO | 1.99 | 5.86 |
| O=C(CCCCC[C@H](NC(=O)c1ccc(Br)cc1)C(=O)NCc1ccncc1)NO | 0.83 | 5.24 |
| O=C(CCCCC[C@H](NC(=O)c1ccc(C(F)(F)F)cc1)C(=O)NCc1ccccc1)NO | 0.66 | 1.61 |
| CN(C)c1ccc(C(=O)N[C@@H](CCCCCC(=O)NO)C(=O)NC2(Cc3ccccc3)CCCC2)cc1 | 0.9 | 3 |
| O=C(CCCCCC(NC(=O)c1ccc([N+](=O)[O-])cc1)C(=O)NCc1ccccc1)NO (configuration not stated) | 6 | 9 |
| CN(C)c1ccc(C(=O)NC(CCCCCC(=O)NO)C(=O)NC2CCCc3ccccc32)cc1 (configuration not stated) | 0.3 | 1.81 |
| O=C(CCCCC[C@H](NC(=O)c1ccc(Br)cc1)C(=O)NCc1ccccn1)NO | 1.15 | 2.09 |
| CN(C)c1ccc(NC(=O)[C@H](CCCCCC(=O)NO)NC(=O)/C=C/c2ccccc2)cc1 | 0.16 | 0.24 |
| O=C(CCCCC[C@H](NC(=O)OCc1ccccc1)C(=O)NCc1ccccc1)NO | 1.52 | 1.52 |
| O=C(CCCCC[C@H](NC(=O)OCc1ccccc1)C(=O)NC1CCCc2ccccc21)NO (some centres not stated) | 1.7 | 1.7 |

| Structure (SMILES) | IC50 (MM96L) [µM] | IC50 (NFF) [µM] |
| --- | --- | --- |
| O=C(CCCCC[C@H](NC(=O)OCc1ccccc1)C(=O)NCc1ccncc1)NO | 4.32 | 23.3 |
| O=C(/C=C/c1ccccc1)N[C@@H](CCCCCC(=O)NO)C(=O)NCc1ccccc1 | 0.46 | 4.01 |
| O=C(CCCCCC(NC(=O)c1cccnc1)C(=O)NCc1ccccc1)NO (configuration not stated) | 9.5 | 24 |
| CC(C)CCNC(=O)C(CCCCCC(=O)NO)NC(=O)c1cccnc1 (configuration not stated) | 9 | 12 |
| CN(C)c1ccc(C(=O)N[C@@H](CCCCCC(=O)NO)C(=O)NCc2ccccn2)cc1 | 3.6 | 33 |
| CN(C)c1ccc(NC(=O)[C@H](CCCCCC(=O)NO)NC(=O)c2ccc(C(F)(F)F)cc2)cc1 | 0.22 | 0.4 |
| O=C(CCCCC[C@H](NC(=O)c1cc2ccccc2[nH]1)C(=O)NCc1ccccc1)NO | 0.25 | 1.26 |
| O=C(CCCCC[C@H](NC(=O)OCC1c2ccccc2-c2ccccc21)C(=O)NCc1ccccc1)NO | 3.2 | 5.37 |
| CN(C)c1ccc(C(=O)N[C@H](CCCCCC(=O)NO)C(=O)NCc2ccccc2)cc1 | 0.16 | 1 |
| O=C(CCCCC[C@H](NC(=O)c1ccc(C(F)(F)F)cc1)C(=O)Nc1cccc2cccnc12)NO | 0.258 | 0.696 |
| O=C(CCCCC[C@H](NC(=O)OCc1ccccc1)C(=O)Nc1ccc(-c2ccccc2)cc1)NO | 0.33 | 2.2 |
| O=C(CCCCC[C@H](NC(=O)C12CC3CC(CC(C3)C1)C2)C(=O)NCc1ccccc1)NO | 3.95 | 7.13 |
| CC(C)CCNC(=O)C(CCCCCC(=O)NO)NC(=O)c1ccco1 (configuration not stated) | 1.5 | 4.4 |
| O=C(CCCCC[C@H](NC(=O)Cc1ccc(-c2ccccc2)cc1)C(=O)NCc1ccccc1)NO | 2.36 | 5.13 |
| O=C(CCCCC[C@H](NC(=O)c1cccs1)C(=O)NCc1ccccc1)NO | 0.89 | 5.2 |

From ChEMBL document CHEMBL1138867, “Design, synthesis, potency, and cytoselectivity of anticancer agents derived by parallel synthesis from alpha-aminosuberic acid” (J Med Chem, 2006)
